The record followed here is ChEMBL document CHEMBL1137015, “Improved, selective, human intestinal carboxylesterase inhibitors designed to modulate 7-ethyl-10-[4-(1-piperidino)-1-piperidino]carbonyloxycamptothecin (Irinotecan; CPT-11) toxicity” (J Med Chem, 2009).

SMILES strings stand for the structures. The source made the active and inactive calls.

For assay [1], the target named is Acetylcholinesterase (Homo sapiens) (UniProt P22303). The assay is described as follows: Inhibition of human AchE using acetylthiocholine as substrate by spectrophotometric multiwell plate assay.
Chain of Acetylcholinesterase (Homo sapiens) (P22303 whole entry): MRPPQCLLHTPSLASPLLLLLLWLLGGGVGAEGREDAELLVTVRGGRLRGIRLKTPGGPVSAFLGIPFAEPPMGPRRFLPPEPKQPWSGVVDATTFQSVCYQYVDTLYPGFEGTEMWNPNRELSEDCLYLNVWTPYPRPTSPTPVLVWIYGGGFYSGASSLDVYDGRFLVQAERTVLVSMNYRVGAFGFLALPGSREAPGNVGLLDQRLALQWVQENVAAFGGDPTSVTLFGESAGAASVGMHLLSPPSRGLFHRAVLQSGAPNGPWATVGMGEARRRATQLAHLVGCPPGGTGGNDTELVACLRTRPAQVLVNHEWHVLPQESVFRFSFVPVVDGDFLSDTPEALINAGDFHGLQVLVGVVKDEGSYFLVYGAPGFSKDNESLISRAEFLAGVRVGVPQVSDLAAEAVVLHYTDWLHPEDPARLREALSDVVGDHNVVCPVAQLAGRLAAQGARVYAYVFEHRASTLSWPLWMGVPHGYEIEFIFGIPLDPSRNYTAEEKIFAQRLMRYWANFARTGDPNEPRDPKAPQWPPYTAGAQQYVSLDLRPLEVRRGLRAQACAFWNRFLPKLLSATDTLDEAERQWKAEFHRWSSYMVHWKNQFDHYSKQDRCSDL
Assay [2] has as its target Cholinesterase (Homo sapiens) (UniProt P06276). The assay is described as follows: Inhibition of human BchE using butyrylthiocholine as substrate by spectrophotometric multiwell plate assay.
Assay [3] is described as follows: Inhibition of human intestinal CE-mediated O-nitrophenyl acetate hydrolysis by spectrophotometry. In a few lines: (§1)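 Enzyme activity read spectrophotometrically as release of o-nitrophenol from o-nitrophenyl acetate across increasing inhibitor concentrations. Inhibitors were freshly dissolved in DMSO, typically as 10mM stocks. Fractional inhibition was plotted against inhibitor concentration and fitted to a partial-inhibition equation including Ks, α and β. Inhibition mode was chosen by Akaike's information criteria, and Ki was taken from the best-fit model.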

Assay [4] can be described thus: Inhibition of human intestinal CE-mediated irinotecan hydrolysis. Summed up: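 Human intestinal CE (25 U per reaction; 1 U converts 1 nmole o-nitrophenyl acetate/min) with 20µM CPT-11 in 50mM Hepes pH7.4, inhibitor 1nM to 100µM. Incubated 37°C for 5 min, stopped with cold acidified methanol, centrifuged. SN-38 measured by reverse phase HPLC. Fractional inhibition fitted to partial inhibition equation, model chosen by Akaike's criteria, Ki from best fit.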

For the next assay, the target named is T1, Liver carboxylesterase 1 (Homo sapiens, UniProt P23141).
T1 sequence (P23141 whole entry): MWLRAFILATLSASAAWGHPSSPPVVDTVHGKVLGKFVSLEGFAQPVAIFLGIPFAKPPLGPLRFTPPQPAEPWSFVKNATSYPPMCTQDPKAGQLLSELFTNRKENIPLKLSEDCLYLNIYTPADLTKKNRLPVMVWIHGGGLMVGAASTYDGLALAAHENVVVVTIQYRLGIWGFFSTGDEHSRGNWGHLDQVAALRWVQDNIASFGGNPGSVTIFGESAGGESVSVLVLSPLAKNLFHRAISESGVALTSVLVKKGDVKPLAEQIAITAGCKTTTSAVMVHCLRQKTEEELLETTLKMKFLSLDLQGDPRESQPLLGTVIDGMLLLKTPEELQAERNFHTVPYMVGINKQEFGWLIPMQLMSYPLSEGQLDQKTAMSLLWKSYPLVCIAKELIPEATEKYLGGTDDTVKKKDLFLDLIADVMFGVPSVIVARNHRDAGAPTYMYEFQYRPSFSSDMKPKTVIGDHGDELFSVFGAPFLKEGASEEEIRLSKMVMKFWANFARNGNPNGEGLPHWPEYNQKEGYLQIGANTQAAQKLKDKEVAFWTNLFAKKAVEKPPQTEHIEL
As to the kind of experiment: Inhibition of human liver CE1-mediated O-nitrophenyl acetate hydrolysis by spectrophotometry. In a few lines: as §1

Chain of Cholinesterase (Homo sapiens) (P06276 whole entry): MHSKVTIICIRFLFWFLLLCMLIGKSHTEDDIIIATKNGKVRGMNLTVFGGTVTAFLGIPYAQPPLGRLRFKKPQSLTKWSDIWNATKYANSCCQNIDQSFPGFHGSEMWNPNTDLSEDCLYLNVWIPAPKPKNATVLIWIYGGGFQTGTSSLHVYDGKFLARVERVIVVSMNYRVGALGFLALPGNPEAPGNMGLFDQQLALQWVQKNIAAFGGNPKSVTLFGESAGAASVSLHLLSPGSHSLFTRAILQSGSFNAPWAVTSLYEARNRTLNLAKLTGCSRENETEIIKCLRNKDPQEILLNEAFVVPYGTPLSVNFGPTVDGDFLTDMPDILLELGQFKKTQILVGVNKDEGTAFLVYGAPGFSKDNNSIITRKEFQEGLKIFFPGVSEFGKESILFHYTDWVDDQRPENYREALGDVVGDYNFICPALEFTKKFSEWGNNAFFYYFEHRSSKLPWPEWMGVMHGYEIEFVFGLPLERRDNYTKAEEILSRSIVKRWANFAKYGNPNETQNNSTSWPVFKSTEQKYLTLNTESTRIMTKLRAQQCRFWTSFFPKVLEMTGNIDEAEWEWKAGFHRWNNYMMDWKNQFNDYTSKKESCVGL

As a reminder, the Ki is the equilibrium dissociation constant of an inhibitor or competing ligand from its target. As for `O=S(=O)(Nc1ccc(NS(=O)(=O)c2ccc(Br)cc2)cc1)c1ccc(Br)cc1`, the outcome in assay [1] and in assay [2] was inactive. For the same compound, the inhibitory constant (Ki) in assay [3] is 0.0852 µM; in assay [4], 0.044 µM; at Liver carboxylesterase 1 it was more than 100 µM.
For `Cc1c(C)c(NS(=O)(=O)c2ccc(Br)cc2)c(C)c(C)c1NS(=O)(=O)c1ccc(Br)cc1`, the result in assay [1] and in assay [2] was inactive. Besides, the Ki is 3.24 µM in assay [3], more than 100 µM in assay [4] and more than 100 µM on Liver carboxylesterase 1.
As for `O=S(=O)(Nc1ccc(NS(=O)(=O)c2ccc(F)cc2)cc1)c1ccc(F)cc1`, the result in assay [1] and in assay [2] was inactive. In addition, the Ki in assay [3] was 0.355 µM; in assay [4], 0.079 µM; on Liver carboxylesterase 1 it was more than 100 µM.
With `O=S(=O)(Nc1ccc2c(c1)Cc1cc(NS(=O)(=O)c3ccccc3)ccc1-2)c1ccccc1`, the result in assay [1] and in assay [2] was inactive. Further, the Ki in assay [3] is 0.0908 µM; in assay [4] it was 0.0847 µM; on Liver carboxylesterase 1, more than 100 µM.
With `O=S(=O)(Nc1ccc(NS(=O)(=O)c2cc(F)c(F)c(F)c2)cc1)c1cc(F)c(F)c(F)c1`, the result in assay [1] and in assay [2] was inactive. In addition, the Ki in assay [3] is 0.21 µM; in assay [4] it was 0.192 µM; at Liver carboxylesterase 1, more than 100 µM.
For `O=S(=O)(Nc1ccc2c(c1)Cc1cc(NS(=O)(=O)c3cccc(Br)c3)ccc1-2)c1cccc(Br)c1`, the outcome in assay [1] and in assay [2] was inactive. Besides, the results for the Ki (in assay [3]; in assay [4]; on Liver carboxylesterase 1) were 0.0212 µM, 0.0397 µM and more than 100 µM, respectively.
Turning to `CS(=O)(=O)Nc1ccc(SSc2ccc(NS(C)(=O)=O)cc2)cc1`, the result in assay [1] and in assay [2] was inactive. Besides, the Ki is 0.767 µM in assay [3] and more than 100 µM in assay [4].
With `O=S(=O)(Nc1ccc(NS(=O)(=O)c2cccc(F)c2)cc1)c1cccc(F)c1`, the result in assay [1] and in assay [2] was inactive. The figures for the Ki (in assay [3]; in assay [4]; at Liver carboxylesterase 1) were 0.248 µM, 0.152 µM and more than 100 µM, respectively.
As to `O=S(=O)(Nc1ccc(NS(=O)(=O)c2cccc(Br)c2)cc1)c1cccc(Br)c1`, the outcome in assay [1] and in assay [2] was inactive. Further, the Ki in assay [3] was 0.067 µM; in assay [4] it was 0.121 µM; at Liver carboxylesterase 1, more than 100 µM.
With `O=S(=O)(Nc1ccc(NS(=O)(=O)c2cccc(Cl)c2)cc1)c1cccc(Cl)c1`, the outcome in assay [1] and in assay [2] was inactive. Further, the Ki in assay [3] is 0.074 µM; in assay [4], 0.062 µM; at Liver carboxylesterase 1 it was more than 100 µM.
Regarding `Cc1c(C)c(NS(=O)(=O)c2ccc(F)cc2)c(C)c(C)c1NS(=O)(=O)c1ccc(F)cc1`, the result in assay [1] and in assay [2] was inactive. For the same compound, the Ki (in assay [3]; in assay [4]; on Liver carboxylesterase 1) was more than 100 µM in each case.
For `O=S(=O)(Nc1ccc(NS(=O)(=O)c2ccc(Cl)cc2)c2ccccc12)c1ccc(Cl)cc1`, the outcome in assay [1] and in assay [2] was inactive. For the same compound, the Ki in assay [3] was 0.194 µM; in assay [4], more than 100 µM.
For the compound `O=S(=O)(Nc1ccc(Oc2ccccc2)cc1)c1ccc(Br)cc1`, the result in assay [1] and in assay [2] was inactive. The results for the Ki in assay [3] and in assay [4] were 0.165 µM and more than 100 µM, respectively.
For the compound `Cc1cc(NS(=O)(=O)c2ccccc2)ccc1NS(=O)(=O)c1ccccc1`, the outcome in assay [1] and in assay [2] was inactive. The Ki worked out at 0.365 µM in assay [3] and 0.238 µM in assay [4].
